Values after ≈ are worked out from the molar mass of the structure shown. Active and inactive are the calls of the source. No cut-off for these calls is given here.
Columns and labels:
Staphylococcus aureus [1] = assay: Antibacterial activity against methicillin-resistant Staphylococcus aureus H 5996/08 after 24 hrs by broth microdilution method; assay type: functional; settings: H 5996/08, 24 h
In short: (§1)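 Broth microdilution in Mueller–Hinton broth, compounds dissolved in DMSO, tested over a dilution series from 500 downward. MIC taken as ≥95% growth reduction (IC95) versus drug-free control. Benzylpenicillin comparator. Readings at 24 and 48 h.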

[2] = system: Trichophyton mentagrophytes; assay: Antifungal activity against Trichophyton mentagrophytes 445 after 72 hrs by broth microdilution method; assay type: functional; settings: Trichophyton mentagrophytes, 445, 72 h
In short: (§2)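 Filamentous dermatophyte tested by broth microdilution in RPMI 1640 with glutamine, fluconazole as reference. Value expressed as IC50 relative to growth control. Read at 72 and 120 h.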

Enterococcus sp. = assay: Antibacterial activity against Enterococcus sp. J 14365/08 at 500 micromol/L after 24 to 48 hrs by broth microdilution method; assay type: functional, organism-based; in short: as §1
Nakaseomyces glabratus = assay: Antifungal activity against Candida glabrata 20/I at 500 micromol/L after 24 to 48 hrs by broth microdilution method; assay type: functional, organism-based
In short: (§3)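 Broth microdilution in RPMI 1640 with glutamine, fluconazole as reference. For yeasts, MIC is ≥80% growth reduction (IC80) versus control. For filamentous fungi, the value is expressed as IC50. Readings at 24 and 48 h.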

Candida tropicalis = assay: Antifungal activity against Candida tropicalis 156 at 500 micromol/L after 24 to 48 hrs by broth microdilution method; assay type: functional, organism-based; in short: as §3
Mycobacterium kansasii [3] = assay: Antimycobacterial activity against Mycobacterium kansasii My 235/80 after 14 days; assay type: functional; settings: My 235/80, 336 h
In short: (§4)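 Micromethod MIC in Šula's semisynthetic medium at 37 °C. Compounds added in DMSO at 1000 down to 0.032 µmol/L. Isoniazid standard in sterile water at 0.5–250 µmol/L. Inocula: H37Rv 10^3, M. avium 10^5, M. kansasii 10^4. Read at 14 and 21 d, plus 7 d for M. kansasii.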

Candida albicans [4] = assay: Antifungal activity against Candida albicans ATCC 44859 after 48 hrs by broth microdilution method; assay type: functional; settings: ATCC 44859, 48 h; in short: as §3
Pseudomonas aeruginosa = assay: Antibacterial activity against Pseudomonas aeruginosa CCM 1961 at 500 micromol/L after 24 to 48 hrs by broth microdilution method; assay type: functional, organism-based; in short: as §1
Mycobacterium avium [5] = assay: Antimycobacterial activity against isoniazid, rifampicin, ethambutol and ofloxacin-resistant Mycobacterium avium My 330/88 after 14 days; assay type: functional; settings: My 330/88, 336 h; in short: as §4
Staphylococcus aureus [6] = assay: Antibacterial activity against Staphylococcus aureus CCM 4516/08 after 48 hrs by broth microdilution method; assay type: functional; settings: CCM 4516/08, 48 h; in short: as §1
Pichia kudriavzevii [7] = assay: Antifungal activity against Candida krusei E28 after 48 hrs by broth microdilution method; assay type: functional; settings: E28, 48 h; in short: as §3
[8] = system: Staphylococcus epidermidis; assay: Antibacterial activity against Staphylococcus epidermidis H 6966/08 after 48 hrs by broth microdilution method; assay type: functional; settings: H 6966/08, 48 h; in short: as §1
[9] = system: Mycobacterium tuberculosis; assay: Antimycobacterial activity against Mycobacterium tuberculosis H37Rv My 331/88 after 14 days; assay type: functional; settings: H37Rv My 331/88, 336 h; in short: as §4
Escherichia coli = assay: Antibacterial activity against Escherichia coli CCM 4517 at 500 micromol/L after 24 to 48 hrs by broth microdilution method; assay type: functional, organism-based; in short: as §1
[10] = system: Trichophyton mentagrophytes; assay: Antifungal activity against Trichophyton mentagrophytes 445 after 120 hrs by broth microdilution method; assay type: functional; settings: Trichophyton mentagrophytes, 445, 120 h; in short: as §2
Staphylococcus aureus [11] = assay: Antibacterial activity against Staphylococcus aureus CCM 4516/08 after 24 hrs by broth microdilution method; assay type: functional; settings: CCM 4516/08, 24 h; in short: as §1
Candida albicans [12] = assay: Antifungal activity against Candida albicans ATCC 44859 after 24 hrs by broth microdilution method; assay type: functional; settings: ATCC 44859, 24 h; in short: as §3
[13] = system: Staphylococcus epidermidis; assay: Antibacterial activity against Staphylococcus epidermidis H 6966/08 after 24 hrs by broth microdilution method; assay type: functional; settings: H 6966/08, 24 h; in short: as §1
HepG2 = assay: Cytotoxicity against human HepG2 cells after 24 hrs by CellTiter assay; assay type: cell-based; settings: HepG2, 24 h
In short: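 HepG2 cells (passage 27–33) in MEM with 10% FBS, L-glutamine and NEAA, seeded at 1×10^4 per well. Treated next day with compounds at 0.1–100 µM (or 0.1–25 µmol/L), triplicates, <1% DMSO, for 24 h at 37 °C, 5% CO2. MTS reagent added for 2 h, absorbance read at 490 nm. IC50 taken against untreated (100%) and 10% DMSO (0%) controls.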

Mycobacterium kansasii [14] = assay: Antimycobacterial activity against Mycobacterium kansasii 6509/96 after 14 days; assay type: functional; settings: 6509/96, 336 h; in short: as §4
Klebsiella pneumoniae [15] = assay: Antibacterial activity against ESBL-positive Klebsiella pneumoniae J 14368/08 at 500 micromol/L after 24 to 48 hrs by broth microdilution method; assay type: functional, organism-based; in short: as §1
Trichosporon asahii [16] = assay: Antifungal activity against Trichosporon asahii 1188 after 48 hrs by broth microdilution method; assay type: functional; settings: Trichosporon asahii, 1188, 48 h; in short: as §3
Mycobacterium kansasii [17] = assay: Antimycobacterial activity against Mycobacterium kansasii My 235/80 after 21 days; assay type: functional; settings: My 235/80, 504 h; in short: as §4
[18] = system: Mycobacterium tuberculosis; assay: Antimycobacterial activity against Mycobacterium tuberculosis H37Rv My 331/88 after 21 days; assay type: functional; settings: H37Rv My 331/88, 504 h; in short: as §4
Staphylococcus aureus [19] = assay: Antibacterial activity against methicillin-resistant Staphylococcus aureus H 5996/08 after 48 hrs by broth microdilution method; assay type: functional; settings: H 5996/08, 48 h; in short: as §1
Aspergillus fumigatus [20] = assay: Antifungal activity against Aspergillus fumigatus 231 after 48 hrs by broth microdilution method; assay type: functional; settings: Aspergillus fumigatus, 231, 48 h; in short: as §3
Klebsiella pneumoniae [21] = assay: Antibacterial activity against Klebsiella pneumoniae D 11750/08 at 500 micromol/L after 24 to 48 hrs by broth microdilution method; assay type: functional, organism-based; in short: as §1
Lichtheimia corymbifera [22] = assay: Antifungal activity against Absidia corymbifera 272 after 48 hrs by broth microdilution method; assay type: functional; settings: Lichtheimia corymbifera, 272, 48 h; in short: as §3
Trichosporon asahii [23] = assay: Antifungal activity against Trichosporon asahii 1188 after 24 hrs by broth microdilution method; assay type: functional; settings: Trichosporon asahii, 1188, 24 h; in short: as §3
Aspergillus fumigatus [24] = assay: Antifungal activity against Aspergillus fumigatus 231 after 24 hrs by broth microdilution method; assay type: functional; settings: Aspergillus fumigatus, 231, 24 h; in short: as §3
Mycobacterium kansasii [25] = assay: Antimycobacterial activity against Mycobacterium kansasii 6509/96 after 21 days; assay type: functional; settings: 6509/96, 504 h; in short: as §4
Mycobacterium avium [26] = assay: Antimycobacterial activity against isoniazid, rifampicin, ethambutol and ofloxacin-resistant Mycobacterium avium My 330/88 after 21 days; assay type: functional; settings: My 330/88, 504 h; in short: as §4
Pichia kudriavzevii [27] = assay: Antifungal activity against Candida krusei E28 after 24 hrs by broth microdilution method; assay type: functional; settings: E28, 24 h; in short: as §3
Mycobacterium kansasii [28] = assay: Antimycobacterial activity against Mycobacterium kansasii My 235/80 after 7 days; assay type: functional; settings: My 235/80, 168 h; in short: as §4
Mycobacterium kansasii [29] = assay: Antimycobacterial activity against Mycobacterium kansasii 6509/96 after 7 days; assay type: functional; settings: 6509/96, 168 h; in short: as §4
Lichtheimia corymbifera [30] = assay: Antifungal activity against Absidia corymbifera 272 after 24 hrs by broth microdilution method; assay type: functional; settings: Lichtheimia corymbifera, 272, 24 h; in short: as §3

| Structure (SMILES) | MIC95 (Staphylococcus aureus [1]) [µM] | MIC50 [2] [µM] | Activity (Enterococcus sp.) | Activity (Nakaseomyces glabratus) | Activity (Candida tropicalis) | MIC (Mycobacterium kansasii [3]) [µM] | MIC80 (Candida albicans [4]) [µM] | Activity (Pseudomonas aeruginosa) | MIC (Mycobacterium avium [5]) [µM] | MIC95 (Staphylococcus aureus [6]) [µM] | MIC80 (Pichia kudriavzevii [7]) [µM] | MIC95 [8] [µM] | MIC [9] [µM] | Activity (Escherichia coli) | MIC50 [10] [µM] | MIC95 (Staphylococcus aureus [11]) [µM] | MIC80 (Candida albicans [12]) [µM] | MIC95 [13] [µM] | IC50 (HepG2) [µM] | MIC (Mycobacterium kansasii [14]) [µM] | further results |
| --- | --- | --- | --- | --- | --- | --- | --- | --- | --- | --- | --- | --- | --- | --- | --- | --- | --- | --- | --- | --- | --- |
| CCOP(=O)(OCC)Oc1cc(Cl)ccc1C(=O)Nc1ccc(F)cc1 | > 500 | 500 (≈ 201 µg/mL) | inactive | inactive | inactive | 16 (≈ 6.43 µg/mL) | > 500 | inactive | 32 (≈ 12.9 µg/mL) | 500 (≈ 201 µg/mL) | > 500 | > 500 | 16 (≈ 6.43 µg/mL) | inactive | 500 (≈ 201 µg/mL) | 250 (≈ 100 µg/mL) | > 500 | > 500 | 33.8 | 32 (≈ 12.9 µg/mL) | Activity (Klebsiella pneumoniae [15]): inactive; MIC80 (Trichosporon asahii [16]): > 500 µM; MIC (Mycobacterium kansasii [17]): 16 µM (≈ 6.43 µg/mL); MIC [18]: 16 µM (≈ 6.43 µg/mL); MIC95 (Staphylococcus aureus [19]): > 500 µM; MIC50 (Aspergillus fumigatus [20]): > 500 µM; Activity (Klebsiella pneumoniae [21]): inactive; MIC50 (Lichtheimia corymbifera [22]): > 500 µM; MIC80 (Trichosporon asahii [23]): > 500 µM; MIC50 (Aspergillus fumigatus [24]): > 500 µM; MIC (Mycobacterium kansasii [25]): 32 µM (≈ 12.9 µg/mL); MIC (Mycobacterium avium [26]): 32 µM (≈ 12.9 µg/mL); MIC80 (Pichia kudriavzevii [27]): > 500 µM; MIC (Mycobacterium kansasii [28]): 16 µM (≈ 6.43 µg/mL); MIC (Mycobacterium kansasii [29]): 16 µM (≈ 6.43 µg/mL); MIC50 (Lichtheimia corymbifera [30]): > 500 µM |
| CCOP(=O)(OCC)Oc1ccc(Br)cc1C(=O)Nc1ccc(C(F)(F)F)cc1 | 15.6 (≈ 7.75 µg/mL) | 250 (≈ 124 µg/mL) | inactive | inactive | inactive | 2 (≈ 0.992 µg/mL) | > 500 | inactive | 8 (≈ 3.97 µg/mL) | 31.2 (≈ 15.5 µg/mL) | > 500 | 15.6 (≈ 7.75 µg/mL) | 1 (≈ 0.496 µg/mL) | inactive | 250 (≈ 124 µg/mL) | 15.6 (≈ 7.75 µg/mL) | > 500 | 7.81 (≈ 3.88 µg/mL) | 1.84 | 2 (≈ 0.992 µg/mL) | Activity (Klebsiella pneumoniae [15]): inactive; MIC80 (Trichosporon asahii [16]): > 500 µM; MIC (Mycobacterium kansasii [17]): 2 µM (≈ 0.992 µg/mL); MIC [18]: 1 µM (≈ 0.496 µg/mL); MIC95 (Staphylococcus aureus [19]): 15.6 µM (≈ 7.75 µg/mL); MIC50 (Aspergillus fumigatus [20]): > 500 µM; Activity (Klebsiella pneumoniae [21]): inactive; MIC50 (Lichtheimia corymbifera [22]): > 500 µM; MIC80 (Trichosporon asahii [23]): > 500 µM; MIC50 (Aspergillus fumigatus [24]): > 500 µM; MIC (Mycobacterium kansasii [25]): 2 µM (≈ 0.992 µg/mL); MIC (Mycobacterium avium [26]): 8 µM (≈ 3.97 µg/mL); MIC80 (Pichia kudriavzevii [27]): > 500 µM; MIC (Mycobacterium kansasii [28]): 1 µM (≈ 0.496 µg/mL); MIC (Mycobacterium kansasii [29]): 2 µM (≈ 0.992 µg/mL); MIC50 (Lichtheimia corymbifera [30]): > 500 µM |

From ChEMBL document CHEMBL3102784, “Salicylanilide diethyl phosphates: synthesis, antimicrobial activity and cytotoxicity” (Bioorg Med Chem, 2014)
